# Experiments:
# Somatostatin receptor = test: Antagonism of in vitro SRIF inhibition of GH release in rat in vitro pituitary cell assay; assay type: functional, cell-based; conditions: pituitary gland cell
# Method in brief: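 Dispersed adult male rat anterior pituitary cells (trypsin/DNase), about 200 000 cells/well, cultured 4–5 days at 37 °C. GH measured by double-antibody RIA. IC50 versus SRIF, mean ± SEM of n dose–response curves.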
# [1] = molecular target: Somatostatin receptor type 1 (Homo sapiens, UniProt P30872); test: The compound was tested for binding affinity against human Somatostatin receptor type 1
# Somatostatin receptor type 1, sequence (P30872 whole entry): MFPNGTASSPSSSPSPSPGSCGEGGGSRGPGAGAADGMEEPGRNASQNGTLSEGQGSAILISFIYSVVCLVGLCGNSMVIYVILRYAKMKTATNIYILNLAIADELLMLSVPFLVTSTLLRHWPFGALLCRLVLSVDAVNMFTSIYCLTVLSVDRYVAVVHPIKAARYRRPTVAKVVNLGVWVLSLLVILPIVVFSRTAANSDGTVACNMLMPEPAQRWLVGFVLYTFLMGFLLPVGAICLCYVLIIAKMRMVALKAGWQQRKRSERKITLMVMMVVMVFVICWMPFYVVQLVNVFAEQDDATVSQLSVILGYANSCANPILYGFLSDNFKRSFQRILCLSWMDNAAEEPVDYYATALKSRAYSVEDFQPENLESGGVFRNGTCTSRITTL
# Method in brief: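 Membranes from CHO-K1 cells transfected with the cloned human receptor. Terminated by filtration on PEI-soaked GF/C filters. Nonspecific binding defined with 1.0 μM SRIF. Mean ± SEM; single values are from one experiment.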
# [2] = molecular target: Somatostatin receptor type 3 (Homo sapiens, UniProt P32745); test: The compound was tested for binding affinity against human Somatostatin receptor type 3
# Somatostatin receptor type 3, sequence (P32745 whole entry): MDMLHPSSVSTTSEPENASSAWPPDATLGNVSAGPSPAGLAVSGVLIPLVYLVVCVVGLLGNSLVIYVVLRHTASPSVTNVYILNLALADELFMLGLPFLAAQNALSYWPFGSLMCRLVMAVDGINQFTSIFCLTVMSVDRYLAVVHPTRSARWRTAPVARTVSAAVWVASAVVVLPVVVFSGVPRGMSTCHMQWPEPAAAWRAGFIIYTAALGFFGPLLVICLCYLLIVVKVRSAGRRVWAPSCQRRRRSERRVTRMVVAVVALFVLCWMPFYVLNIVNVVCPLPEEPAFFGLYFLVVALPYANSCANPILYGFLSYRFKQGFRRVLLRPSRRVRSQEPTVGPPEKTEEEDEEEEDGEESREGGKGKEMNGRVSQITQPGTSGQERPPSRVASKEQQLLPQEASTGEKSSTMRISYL
# Method in brief: (§1)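 CHO-K1 cells stably transfected (calcium phosphate) with cloned human sst3 or sst4. Membranes made in ice-cold 50 mM Tris-HCl, resuspended in 10 mM Tris-HCl, then incubated 30 min at 37 °C with 0.05 nM [125I]Tyr11-SRIF in HEPES pH 7.4 with BSA, MgCl2 and protease inhibitors. Filtered on GF/C; nonspecific binding with 1.0 µM SRIF. Mean ± SEM, or one experiment.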
# [3] = molecular target: Somatostatin receptor type 4 (Homo sapiens, UniProt P31391); test: The compound was tested for binding affinity against human Somatostatin receptor type 4; method in brief: as §1
# Somatostatin receptor type 4, sequence (P31391 whole entry): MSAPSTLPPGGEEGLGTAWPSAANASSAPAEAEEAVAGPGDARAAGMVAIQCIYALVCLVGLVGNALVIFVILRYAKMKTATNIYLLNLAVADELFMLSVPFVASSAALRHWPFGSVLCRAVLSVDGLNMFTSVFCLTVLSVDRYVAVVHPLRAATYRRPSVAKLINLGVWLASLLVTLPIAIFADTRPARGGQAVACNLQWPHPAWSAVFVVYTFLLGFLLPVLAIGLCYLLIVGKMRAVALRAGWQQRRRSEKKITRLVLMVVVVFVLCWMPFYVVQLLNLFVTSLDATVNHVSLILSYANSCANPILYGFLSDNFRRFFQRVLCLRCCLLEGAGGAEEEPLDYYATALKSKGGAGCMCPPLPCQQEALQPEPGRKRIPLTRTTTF
# [4] = molecular target: Somatostatin receptor type 2 (Homo sapiens, UniProt P30874); test: The compound was tested for binding affinity against human Somatostatin receptor type 2
# Somatostatin receptor type 2, sequence (P30874 whole entry): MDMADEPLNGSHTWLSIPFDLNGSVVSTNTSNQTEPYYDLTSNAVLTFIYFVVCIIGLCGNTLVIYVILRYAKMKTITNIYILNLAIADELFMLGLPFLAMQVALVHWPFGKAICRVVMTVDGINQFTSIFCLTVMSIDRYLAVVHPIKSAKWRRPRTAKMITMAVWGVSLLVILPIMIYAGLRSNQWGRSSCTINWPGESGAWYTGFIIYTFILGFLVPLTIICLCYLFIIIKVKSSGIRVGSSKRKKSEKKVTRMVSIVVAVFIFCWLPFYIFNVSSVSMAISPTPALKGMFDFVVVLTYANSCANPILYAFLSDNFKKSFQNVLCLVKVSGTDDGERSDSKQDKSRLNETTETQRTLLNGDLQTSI
# Method in brief: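 Membranes from CHO-K1 cells transfected with the cloned human sst2. Incubated 30 min at 37 °C with 0.05 nM [125I]MK-678 in HEPES pH 7.4 with BSA, MgCl2, Trasylol, bacitracin and PMSF. Filtration on PEI-soaked GF/C filters. Nonspecific binding defined with 1.0 μM SRIF. Mean ± SEM; single values are from one experiment.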
IC50 (Somatostatin receptor) [nM],SMILES,further results
2410,CC(C)[C@H]1NC(=O)[C@H](CCCCN)NC(=O)[C@@H](Cc2c[nH]c3ccccc23)NC(=O)[C@H](Cc2c[nH]cn2)NC(=O)C(NC(=O)[C@@H](N)Cc2c(F)c(F)c(F)c(F)c2F)CSSCC(C(=O)N[C@@H](Cc2c(F)c(F)c(F)c(F)c2F)C(N)=O)NC1=O (stereo in doubt),–
2.6,CC(C)[C@H]1NC(=O)[C@H](CCCCN)NC(=O)[C@@H](Cc2c[nH]c3ccccc23)NC(=O)[C@H](Cc2cccnc2)NC(=O)[C@@H](NC(=O)[C@@H](N)Cc2ccc(Cl)cc2)CSSC[C@H](C(=O)N[C@@H](Cc2ccc3ccccc3c2)C(N)=O)NC1=O,–
48,CC(C)C[C@@H]1NC(=O)[C@H](CCCCN)NC(=O)[C@@H](Cc2c[nH]c3ccccc23)NC(=O)[C@H](Cc2cccnc2)NC(=O)[C@@H](NC(=O)[C@@H](N)Cc2ccc3ccccc3c2)CSSC[C@@H](C(=O)N[C@@H](Cc2ccc3ccccc3c2)C(N)=O)NC1=O,–
1510,NCCCC[C@@H]1NC(=O)[C@@H](Cc2c[nH]c3ccccc23)NC(=O)[C@H](Cc2cccnc2)NC(=O)[C@@H](NC(=O)[C@@H](N)Cc2ccc3ccccc3c2)CSSC[C@@H](C(=O)N[C@@H](Cc2ccc3ccccc3c2)C(N)=O)NC(=O)CNC1=O,–
15,CC(C)[C@H]1NC(=O)[C@H](CCCCN)NC(=O)[C@@H](Cc2c[nH]c3ccccc23)NC(=O)[C@H](Cc2cccnc2)NC(=O)[C@@H](NC(=O)[C@@H](N)Cc2ccc3ccccc3c2)CSSC[C@H](C(=O)N[C@@H](Cc2ccc3ccccc3c2)C(N)=O)NC1=O,–
765,CC(C)[C@H]1NC(=O)[C@H](CCCCN)NC(=O)[C@@H](Cc2c[nH]c3ccccc23)NC(=O)[C@H](Cc2ccccn2)NC(=O)[C@@H](NC(=O)[C@@H](N)Cc2c(F)c(F)c(F)c(F)c2F)CSSC[C@H](C(=O)N[C@@H](Cc2c(F)c(F)c(F)c(F)c2F)C(N)=O)NC1=O,–
425,C[C@@H]1NC(=O)[C@H](CCCCN)NC(=O)[C@@H](Cc2c[nH]c3ccccc23)NC(=O)[C@H](Cc2cccnc2)NC(=O)[C@@H](NC(=O)[C@@H](N)Cc2ccc3ccccc3c2)CSSC[C@@H](C(=O)N[C@@H](Cc2ccc3ccccc3c2)C(N)=O)NC1=O,–
2.7,C[C@@H](O)[C@@H]1NC(=O)[C@H](CCCCN)NC(=O)[C@@H](Cc2c[nH]c3ccccc23)NC(=O)[C@@H](Cc2ccccn2)NC(=O)C(NC(=O)[C@@H](N)Cc2ccc(Cl)cc2)CSSCC(C(=O)N[C@@H](Cc2ccc3ccccc3c2)C(N)=O)NC1=O (stereo in doubt),–
2.7,CC(C)[C@H]1NC(=O)[C@H](CCCCN)NC(=O)[C@@H](Cc2c[nH]c3ccccc23)NC(=O)[C@H](Cc2cccnc2)NC(=O)[C@@H](NC(=O)[C@@H](N)Cc2ccc(Br)cc2)CSSC[C@H](C(=O)N[C@@H](Cc2ccc(Br)cc2)C(N)=O)NC1=O,–
91,CC(C)[C@H]1NC(=O)[C@H](CCCCN)NC(=O)[C@@H](Cc2c[nH]c3ccccc23)NC(=O)[C@H](Cc2cccnc2)NC(=O)[C@@H](NC(=O)[C@@H](N)Cc2ccc3ccccc3c2)CSSC[C@H](C(=O)N[C@H](C(N)=O)C(c2ccccc2)c2ccccc2)NC1=O,–
137,CC(C)[C@H]1NC(=O)[C@H](CCCCN)NC(=O)[C@@H](Cc2c[nH]c3ccccc23)NC(=O)[C@H](Cc2c[nH]cn2)NC(=O)C(NC(=O)[C@@H](N)Cc2cccc(F)c2)CSSCC(C(=O)N[C@@H](Cc2cccc(F)c2)C(N)=O)NC1=O (stereo in doubt),–
1.1,C[C@@H](O)[C@@H]1NC(=O)[C@H](CCCCN)NC(=O)[C@@H](Cc2c[nH]c3ccccc23)NC(=O)[C@H](Cc2ccc(O)cc2)NC(=O)[C@H](NC(=O)[C@@H](N)Cc2ccc(Cl)cc2)CSSC[C@@H](C(=O)N[C@@H](Cc2ccc3ccccc3c2)C(N)=O)NC1=O,Ki [1]: > 1000 nM; Ki [2]: 93 nM; Ki [3]: > 1000 nM; Ki [4]: 26 nM
51,CC(C)[C@H]1NC(=O)[C@H](CCCCN)NC(=O)[C@@H](Cc2c[nH]c3ccccc23)NC(=O)[C@H](Cc2cccnc2)NC(=O)[C@@H](NC(=O)[C@@H](N)Cc2ccc(C#N)cc2)CSSC[C@H](C(=O)N[C@@H](Cc2ccc(C#N)cc2)C(N)=O)NC1=O,–
4,CC(C)[C@H]1NC(=O)[C@H](CCCCN)NC(=O)[C@@H](Cc2c[nH]c3ccccc23)NC(=O)[C@H](Cc2cccnc2)NC(=O)[C@@H](NC(=O)[C@@H](N)Cc2ccc(I)cc2)CSSC[C@H](C(=O)N[C@@H](Cc2ccc(I)cc2)C(N)=O)NC1=O,–
125,CC(C)(C)C[C@@H]1NC(=O)[C@H](CCCCN)NC(=O)[C@@H](Cc2c[nH]c3ccccc23)NC(=O)[C@H](Cc2cccnc2)NC(=O)C(NC(=O)[C@@H](N)Cc2ccc(Cl)cc2)CSSCC(C(=O)N[C@@H](Cc2ccc3ccccc3c2)C(N)=O)NC1=O (stereo in doubt),–
393,CC(C)[C@H]1NC(=O)[C@H](CCCCN)NC(=O)[C@@H](Cc2c[nH]c3ccccc23)NC(=O)[C@H](Cc2c[nH]cn2)NC(=O)C(NC(=O)[C@@H](N)Cc2ccccc2F)CSSCC(C(=O)N[C@@H](Cc2ccccc2F)C(N)=O)NC1=O (stereo in doubt),–
2110,CC[C@H](C)[C@H]1NC(=O)[C@H](CCCCN)NC(=O)[C@@H](Cc2c[nH]c3ccccc23)NC(=O)[C@H](Cc2ccc(O)cc2)NC(=O)[C@@H](NC(=O)[C@@H](N)Cc2ccc(-c3ccccc3)cc2)CSSC[C@@H](C(=O)N[C@@H](Cc2ccc(-c3ccccc3)cc2)C(N)=O)NC1=O,–
135,C[C@@H](O)[C@@H]1NC(=O)[C@H](CCCCN)NC(=O)[C@@H](Cc2c[nH]c3ccccc23)NC(=O)[C@H](Cc2ccccn2)NC(=O)C(NC(=O)[C@@H](N)Cc2ccc(Cl)cc2)CSSCC(C(=O)N[C@@H](Cc2ccc3ccccc3c2)C(N)=O)NC1=O (stereo in doubt),–
74,CC(C)[C@H]1NC(=O)[C@H](CCCCN)NC(=O)[C@@H](Cc2c[nH]c3ccccc23)NC(=O)[C@H](Cc2cccnc2)NC(=O)[C@@H](NC(=O)[C@H](N)Cc2ccc(F)cc2)CSSC[C@H](C(=O)N[C@H](Cc2ccc(F)cc2)C(N)=O)NC1=O,–
77,CC(C)[C@H]1NC(=O)[C@H](CCCCN)NC(=O)[C@@H](Cc2c[nH]c3ccccc23)NC(=O)[C@H](Cc2cccnc2)NC(=O)[C@@H](NC(=O)[C@@H](N)Cc2cccc(F)c2)CSSC[C@H](C(=O)N[C@@H](Cc2cccc(F)c2)C(N)=O)NC1=O,–
292,CC(C)[C@H]1NC(=O)[C@H](CCCCN)NC(=O)[C@@H](Cc2c[nH]c3ccccc23)NC(=O)[C@H](Cc2cccnc2)NC(=O)[C@@H](NC(=O)[C@@H](N)Cc2c(F)c(F)c(F)c(F)c2F)CSSC[C@H](C(=O)N[C@@H](Cc2c(F)c(F)c(F)c(F)c2F)C(N)=O)NC1=O,–
114,CC(C)[C@H]1NC(=O)[C@H](CCCCN)NC(=O)[C@@H](Cc2c[nH]c3ccccc23)NC(=O)[C@H](Cc2cccnc2)NC(=O)[C@@H](NC(=O)[C@@H](N)Cc2ccccc2F)CSSC[C@H](C(=O)N[C@@H](Cc2ccccc2F)C(N)=O)NC1=O,–

SMILES,IC50 (Somatostatin receptor) [nM],further results
CC(C)[C@@H]1NC(=O)[C@H](CCCCN)NC(=O)[C@@H](Cc2c[nH]c3ccccc23)NC(=O)[C@H](Cc2ccc(O)c(I)c2)NC(=O)C(NC(=O)[C@@H](N)Cc2ccc3ccccc3c2)CSSCC(C(=O)N[C@@H](Cc2ccc3ccccc3c2)C(N)=O)NC1=O (stereo in doubt),20,–

# Reference: ChEMBL document CHEMBL1132220 (J Med Chem, 1999)
